{"source": "paper PMC2978887", "about": "(Calcified Tissue International, 2010)", "key": {"[1]": {"test": "Population pharmacokinetics of teriparatide after subcutaneous injection", "type": "in vivo, postmenopausal women with osteoporosis", "how_it_was_run": "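Serum drug levels measured in a 360-patient subset at months 1, 3, 6, 12 and 18, one sample per visit within a 0–30 min, 30 min–1 h, 1–2 h, 2–3 h or 3–4 h postdose window. Serum stored at -70°C; two-site immunoradiometric assay using bead-bound capture and 125I-labelled detection antibodies to PTH 1–34. Standard curve 9.8–20,000 pg/ml; quantifiable range 50–2,000 pg/ml; accuracy and precision ±20%.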"}, "serum calcium [2]": {"test_system": "serum calcium", "test": "Serum calcium pharmacodynamic response to teriparatide", "type": "in vivo, postmenopausal women with osteoporosis", "conditions": "for predose serum calcium, mean ± SE: samples 16–24 h postdose", "how_it_was_run": "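Unadjusted total serum calcium measured in all patients at baseline and 4–6 h postdose at months 1, 3, 6, 12, 18 and 24, at three laboratories using identical, cross-calibrated methods. Samples falling 16–24 h postdose served as predose values.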"}, "[3]": {"test": "Adverse events commonly associated with hypercalcemia, Fracture Prevention Trial", "type": "in vivo, postmenopausal women with osteoporosis", "conditions": "teriparatide 20 μg/day; overall cohort (n = 541)", "how_it_was_run": "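Events typical of hypercalcemia were collected throughout the trial in women randomized to once-daily subcutaneous teriparatide or placebo. They were tabulated for the whole teriparatide cohort and for the subset whose 4–6 h postdose serum calcium exceeded 10.6 mg/dl.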"}, "[4]": {"conditions": "cited from earlier work"}, "serum calcium [5]": {"test_system": "serum calcium", "conditions": "rats; subcutaneous injections every hour for six injections; cited from earlier work"}, "[6]": {"conditions": "cited from earlier work", "remark": "listed apart in the source"}, "[7]": {"conditions": "cited from earlier work", "remark": "listed apart in the source"}, "[8]": {"conditions": "comparing 10th and 90th percentiles of body weight (51–80 kg), population PK"}, "[9]": {"conditions": "female, human, serum, sc, 20 ug"}, "[10]": {"conditions": "daily injections of teriparatide 20 µg"}, "[11]": {"conditions": "indirect-response PK–PD model, teriparatide 20 μg sc, 360 patients"}}, "note": "Where two headings read alike, the source gives them in different places."}
{"compound": "CC[C@H](C)[C@H](NC(=O)[C@H](CCC(=O)O)NC(=O)[C@H](CO)NC(=O)[C@@H](NC(=O)[C@@H](N)CO)C(C)C)C(=O)N[C@@H](CCC(N)=O)C(=O)N[C@@H](CC(C)C)C(=O)N[C@@H](CCSC)C(=O)N[C@@H](Cc1cnc[nH]1)C(=O)N[C@@H](CC(N)=O)C(=O)N[C@@H](CC(C)C)C(=O)NCC(=O)N[C@@H](CCCCN)C(=O)N[C@@H](Cc1cnc[nH]1)C(=O)N[C@@H](CC(C)C)C(=O)N[C@@H](CC(N)=O)C(=O)N[C@@H](CO)C(=O)N[C@@H](CCSC)C(=O)N[C@@H](CCC(=O)O)C(=O)N[C@@H](CCCN=C(N)N)C(=O)N[C@H](C(=O)N[C@@H](CCC(=O)O)C(=O)N[C@@H](Cc1c[nH]c2ccccc12)C(=O)N[C@@H](CC(C)C)C(=O)N[C@@H](CCCN=C(N)N)C(=O)N[C@@H](CCCCN)C(=O)N[C@@H](CCCCN)C(=O)N[C@@H](CC(C)C)C(=O)N[C@@H](CCC(N)=O)C(=O)N[C@@H](CC(=O)O)C(=O)N[C@H](C(=O)N[C@@H](Cc1cnc[nH]1)C(=O)N[C@@H](CC(N)=O)C(=O)N[C@@H](Cc1ccccc1)C(=O)O)C(C)C)C(C)C", "note": "[teriparatide, recombinant human parathyroid hormone (rhPTH[1–34])]", "values": [{"measurement": "total duration of exposure to the peptide", "setting": "[1]; 20 μg sc once daily", "result": "approximately 4 h"}, {"measurement": "duration of exposure above basal endogenous PTH concentrations (28 pg/ml)", "setting": "[1]; 20 μg sc, molar basis, concentration–time profile extrapolated to infinite time", "result": "about 4 h"}, {"measurement": "prolongation in Tmax in heavier patients", "setting": "[1]; [8]", "result": 2.3, "unit": "min"}, {"measurement": "reduction in Cmax in heavier patients", "setting": "[1]; [8]", "result": 26, "unit": "%"}, {"measurement": "CL/F", "setting": "[1]; [9]", "result": "~1030", "unit": "mL/min"}, {"measurement": "Tmax", "setting": "[1]; [9]", "result": "~30", "unit": "min"}, {"measurement": "level at 3 h", "setting": "[1]; [9]", "result": "< 0.05", "unit": "ng/mL"}, {"measurement": "slower rate of absorption, thigh vs abdominal wall injection", "setting": "[1]; population PK covariate estimate, 20 μg sc", "result": 21, "unit": "%"}, {"measurement": "half-life based upon Ka (ln 2/Ka)", "setting": "[1]; population PK model, 20 μg sc", "result": 1.1, "unit": "h"}, {"measurement": "predose serum calcium, mean ± SE", "setting": "serum calcium [2]; 1 month, teriparatide 20 μg", "result": "9.19 ± 0.03", "unit": "mg/dL"}, {"measurement": "predose serum calcium, mean ± SE", "setting": "serum calcium [2]; 3 months, teriparatide 20 μg", "result": "9.12 ± 0.08", "unit": "mg/dL"}, {"measurement": "predose serum calcium, mean ± SE", "setting": "serum calcium [2]; 6 months, teriparatide 20 μg", "result": "9.29 ± 0.03", "unit": "mg/dL"}, {"measurement": "predose serum calcium, mean ± SE", "setting": "serum calcium [2]; 12 months, teriparatide 20 μg", "result": "9.40 ± 0.03", "unit": "mg/dL"}, {"measurement": "predose serum calcium, mean ± SE", "setting": "serum calcium [2]; 18 months, teriparatide 20 μg", "result": "9.30 ± 0.08", "unit": "mg/dL"}, {"measurement": "predose serum calcium, mean ± SE", "setting": "serum calcium [2]; 24 months, teriparatide 20 μg", "result": "9.26 ± 0.05", "unit": "mg/dL"}, {"measurement": "time after dosing at which serum calcium begins to increase", "setting": "serum calcium [2]; [10]", "result": "approximately 2 h"}, {"measurement": "time of maximum serum calcium concentration/effect after dosing", "setting": "serum calcium [2]; [10]", "result": 4.25, "unit": "h"}, {"measurement": "Emax, maximum calcemic response", "setting": "serum calcium [2]; indirect-response PK–PD model, 62% CV", "result": 19.5, "unit": "%"}, {"measurement": "EC50, teriparatide concentration required to produce 50% of the maximum calcium effect", "setting": "serum calcium [2]; indirect-response PK–PD model, serum teriparatide", "result": 0.054, "unit": "ng/mL"}, {"measurement": "Kin, zero-order production rate for change in serum calcium", "setting": "serum calcium [2]; [11]", "result": "1.1 mg/(dl · hour)"}, {"measurement": "Kout, first-order dissipation rate for calcium response", "setting": "serum calcium [2]; [11]", "result": 0.12, "unit": "h⁻¹"}, {"measurement": "patients with a predose serum calcium >11.0 mg/dl", "setting": "serum calcium [2]; teriparatide 20 μg", "result": "no"}, {"measurement": "patients with serum calcium above the upper limit of normal (10.6 mg/dl) 4–6 h after dosing", "setting": "serum calcium [2]; teriparatide 20 µg group, fifty patients, placebo 1.1%", "result": 9.4, "unit": "%"}, {"measurement": "time after dosing at which serum calcium begins to decline", "setting": "serum calcium [2]; teriparatide 20 µg sc daily", "result": "approximately 6 h"}, {"measurement": "time after each dose by which serum calcium returned to predose levels", "setting": "serum calcium [2]; teriparatide 20 µg sc daily", "result": "16 to 24", "unit": "h"}, {"measurement": "persistent hypercalcemia", "setting": "serum calcium [2]; teriparatide 20 μg sc daily, median 21 months' treatment", "result": "not observed"}, {"measurement": "patients with a predose serum calcium value >10.6 mg/dl", "setting": "serum calcium [2]; teriparatide 20 μg, 1/223 patients", "result": 0.4, "unit": "%"}, {"measurement": "Abdominal pain", "setting": "[3]", "result": "48 (8.9%) n (%)"}, {"measurement": "Anorexia", "setting": "[3]", "result": "8 (1.5%) n (%)"}, {"measurement": "Arrhythmias", "setting": "[3]", "result": "9 (1.7%) n (%)"}, {"measurement": "Constipation", "setting": "[3]", "result": "32 (5.9%) n (%)"}, {"measurement": "Depression", "setting": "[3]", "result": "21 (3.9%) n (%)"}, {"measurement": "Headache", "setting": "[3]", "result": "44 (8.1%) n (%)"}, {"measurement": "Hypertension", "setting": "[3]", "result": "41 (7.6%) n (%)"}, {"measurement": "Nausea", "setting": "[3]", "result": "51 (9.4%) n (%)"}, {"measurement": "Pancreatitis", "setting": "[3]", "result": "1 (0.2%) n (%)"}, {"measurement": "Peptic ulcer/gastritis", "setting": "[3]", "result": "8 (1.5%) n (%)"}, {"measurement": "Vomiting", "setting": "[3]", "result": "19 (3.5%) n (%)"}, {"measurement": "bioavailability", "setting": "[4]", "result": 95, "unit": "%"}, {"measurement": "half-life following injection", "setting": "[4]", "result": 60, "unit": "min"}, {"measurement": "time to peak concentration following injection", "setting": "[4]", "result": 30, "unit": "min"}, {"measurement": "true elimination half-life following intravenous administration", "setting": "[4]; intravenous", "result": 5, "unit": "min"}, {"measurement": "sustained elevated serum calcium concentrations", "setting": "serum calcium [5]", "result": "sustained elevated serum calcium concentrations occurred"}]}
{"compound": "parathyroid hormone [PTH]", "values": [{"measurement": "half-life (clearance of the endogenous hormone)", "setting": "[6]", "result": "< 2", "unit": "min"}]}
{"compound": "rhPTH(1–84): full human recombinant PTH, available for treatment of osteoporosis in some countries at a daily dose of 100 μg", "values": [{"measurement": "bioavailability", "setting": "[7]", "result": 55, "unit": "%"}, {"measurement": "apparent terminal half-life", "setting": "[7]; sc", "result": "90 to 150", "unit": "min"}, {"measurement": "time of first peak of serum concentration–time profile after dosing", "setting": "[7]; single-dose sc, dose range 0.02–5.0 μg/kg", "result": "5 to 10", "unit": "min"}]}
